Assay results from ChEMBL document CHEMBL5634116, “Strategies for developing retinoic acid receptor alpha-selective antagonists as novel agents for male contraception” (Eur J Med Chem, 2023).
Activity calls are given as the source filed them. The rule behind the calls is not given here.

Key:
[1] = target: T1, Retinoic acid receptor alpha (Homo sapiens, UniProt P10276); assay: Antagonist activity at recombinant human RAR-alpha expressed in mammalian cells in presence of 9-cis-RA by luciferase reporter gene based transactivation assay; assay type: cell-based
T1 sequence (P10276 whole entry): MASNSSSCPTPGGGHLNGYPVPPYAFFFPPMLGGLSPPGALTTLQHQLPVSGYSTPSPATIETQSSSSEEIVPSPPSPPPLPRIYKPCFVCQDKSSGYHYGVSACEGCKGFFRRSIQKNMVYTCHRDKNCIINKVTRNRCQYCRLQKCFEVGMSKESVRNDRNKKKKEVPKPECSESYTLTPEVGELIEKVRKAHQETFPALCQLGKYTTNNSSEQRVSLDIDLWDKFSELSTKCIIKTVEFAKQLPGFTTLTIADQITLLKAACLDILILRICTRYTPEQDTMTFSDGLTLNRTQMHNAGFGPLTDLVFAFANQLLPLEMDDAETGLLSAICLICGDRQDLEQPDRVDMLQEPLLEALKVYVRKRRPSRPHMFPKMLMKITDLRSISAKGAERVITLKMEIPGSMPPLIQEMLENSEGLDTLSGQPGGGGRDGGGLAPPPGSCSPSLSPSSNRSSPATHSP
Outline: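 Compounds 8-point dose response in triplicate, DMSO final 0.4%; overnight at 37 °C, 5% CO2; luminescence after 30 min detection reagent. IC50 by four-parameter logistic fit; agonist-free wells set background.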

[2] = Partition coefficient, logD of compound in 1-octanol/PBS at pH 7.4; assay type: physicochemical; details: octanol/water
Outline: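 Distribution between 1-octanol and PBS at pH 7.4; log D reported.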

Mus musculus [3] = assay: Effect on spermatogenesis in CD-1 mouse assessed as abnormal epididymal sperm morphology at 5 mg/kg/day, po for 7 days measured after 4 weeks post-cessation of drug treatment by hematoxylin counter-staining based analysis; assay type: functional, organism-based; details: time 5.0 weeks
Mus musculus [4] = assay: Effect on spermatogenesis in CD-1 mouse assessed as abnormality in spermatid release at 5 mg/kg/day, po for 7 days measured after 4 weeks post-cessation of drug treatment by hematoxylin counter-staining based analysis; assay type: functional, organism-based; details: time 5.0 weeks
Mus musculus [5] = assay: Effect on spermatogenesis in CD-1 mouse assessed as sperm count at 10 mg/kg/day, po for 2 weeks measured on day 1 post-cessation of drug treatment by hemocytometry (reference value: 41.80 +/- 7.92 x 10^6No_unit); assay type: functional; details: time 15 day
Mus musculus [6] = assay: Effect on spermatogenesis in CD-1 mouse assessed as abnormality in spermatid release at 10 mg/kg/day, po for 2 weeks measured measured after 4 weeks post-cessation of drug treatment by hematoxylin counter-staining based analysis; assay type: functional, organism-based; details: time 6.0 weeks
Outline: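 CD1 males given 10 mg/kg/day orally for 2 weeks dissolved in 20% aqueous Kollisolv (n = 10 per time point); vehicle-only controls n = 5. Testes collected one day or 4 weeks after cessation, fixed in 4% paraformaldehyde or Bouin's, paraffin-embedded, PAS-stained with hematoxylin counterstain and tubules staged by bright-field microscopy.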

Mus musculus [7] = assay: Effect on spermatogenesis in CD-1 mouse assessed as reduction in sperm count administered as Avicel formulation at 10 mg/kg/day, po for 28 days consecutively measured on day 1 post-cessation of drug treatment by hemocytometry relative to control; assay type: functional; set-up: scale not given: the % may be the effect or the level left; details: time 29 day

- IC50 [1]: 4.6 nM
- logD [2]: 3.35
SMILES: Cc1ccc(C2=CC(C)(C)Oc3ccc(C(=O)Nc4ccc(C(=O)O)cc4)cc32)cc1
- Activity (Mus musculus [3]): inactive
- Activity (Mus musculus [4]): inactive
- Activity (Mus musculus [5]): 37.2 10^6No_unit
- Activity (Mus musculus [6]): inactive
- Activity (Mus musculus [7]): ~56%
